Measurements from PMC8733272 (iScience, 2021).
Each block holds one compound with its values, some of them ahead of it.

Experiments:
[1] = target: T1, WT-Parkin (Homo sapiens, UniProt O60260); assay: Parkin catalytic poly-auto-Ub TR-FRET assay; format: biochemical; details: for activity in TR-FRET autoubiquitination assay: WT-Parkin with pUb
T1 sequence (O60260 1-465): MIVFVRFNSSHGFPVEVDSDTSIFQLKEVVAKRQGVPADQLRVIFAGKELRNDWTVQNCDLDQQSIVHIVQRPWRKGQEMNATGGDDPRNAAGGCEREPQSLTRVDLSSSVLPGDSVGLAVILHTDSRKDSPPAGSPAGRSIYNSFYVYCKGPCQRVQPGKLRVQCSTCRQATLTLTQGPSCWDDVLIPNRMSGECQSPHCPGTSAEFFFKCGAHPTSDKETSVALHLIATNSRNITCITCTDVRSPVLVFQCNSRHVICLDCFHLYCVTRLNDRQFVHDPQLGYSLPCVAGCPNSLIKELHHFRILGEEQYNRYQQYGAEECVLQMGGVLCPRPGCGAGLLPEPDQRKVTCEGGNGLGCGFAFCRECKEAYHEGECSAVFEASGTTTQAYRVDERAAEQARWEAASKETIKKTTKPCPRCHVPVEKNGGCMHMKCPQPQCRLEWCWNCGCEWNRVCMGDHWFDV

[2] = test system: SH-SY5Y cells expressing the MitoQC construct; assay: MitoQC mitophagy assay; format: cell-based; details: 1 h pre-incubation, Antimycin + Oligomycin
Outline: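 SH-SY5Y cells carrying MitoQC were seeded at 1.6×10^4 cells/well on attachment factor and recovered 72 h. Cells were pre-treated 1 h with test compound, then given 5 μM Antimycin + 10 μM Oligomycin or DMSO for 8 h unless stated otherwise. Fixed in 2% PFA on ice 30 min, DAPI-stained, and imaged at 64x (25 fields, 4 replicate wells). mCherry puncta (mitolysosomes) were counted.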

[3] = target: T2, WT-Parkin (substrate His-Miro1 186-591) (Homo sapiens, UniProt O60260); assay: Miro1 ubiquitination assay by Western blot; format: biochemical; details: His-Miro1 (186-591) substrate
T2 sequence (O60260 1-465): T1 sequence (O60260 1-465)
Outline: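 Run as the TR-FRET reaction with untagged WT-Parkin. Test compound was pre-incubated 30 min with E1, E2, Parkin and His-Miro1 186-591 (250 nM final); the 2X mix held 40 nM E1, 800 nM E2 and 100 nM Parkin. After 20 min the reaction was stopped in SDS sample buffer, then run on 4–12% bis-tris SDS-PAGE, PVDF transfer and IR-dye secondary imaging.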

Structure (SMILES): CC(C)[C@H]1Cn2ncc(-c3ccc(C(=O)N4CCCc5ccccc54)cc3)c2CN1C(=O)Cc1ccccc1 [BIO-1966560, (S)-1-(6-isopropyl-3-(4-(1,2,3,4-tetrahydroquinoline-1-carbonyl)phenyl)-6,7-dihydropyrazolo[1,5-a]pyrazin-5(4H)-yl)-2-phenylethan-1-one]
- activity in TR-FRET autoubiquitination assay [1]: inactive

Structure (SMILES): C[C@H](C(=O)N1Cc2c(-c3ccc(C(=O)N4CCCc5ccccc54)cc3)cnn2C[C@H]1C)c1ccccc1 [BIO-1967173, (S)-1-((R)-6-methyl-3-(4-(1,2,3,4-tetrahydroquinoline-1-carbonyl)phenyl)-6,7-dihydropyrazolo[1,5-a]pyrazin-5(4H)-yl)-2-phenylpropan-1-one]
- effect on mitophagy, MitoQC [2]: no enhanced MitoQC activity

Structure (SMILES): C[C@H](C(=O)N1Cc2c(-c3ccc(C(=O)N4CCCc5ccccc54)cc3)cnn2C[C@@H]1C)c1ccccc1 [BIO-1968010, (S)-1-((S)-6-methyl-3-(4-(1,2,3,4-tetrahydroquinoline-1-carbonyl)phenyl)-6,7-dihydropyrazolo[1,5-a]pyrazin-5(4H)-yl)-2-phenylpropan-1-one]
- activity in TR-FRET autoubiquitination assay [1]: inactive

Structure (SMILES): CO[C@H](C(=O)N1Cc2c(-c3ccc(C(=O)N4CCCc5ccccc54)cc3)cnn2C[C@H]1C(C)C)c1ccccc1 (single isomer, unassigned) [BIO-2008550]
- effect on mitophagy, MitoQC [2]: no enhanced MitoQC activity

Further lines, with some results ahead:

- EC50 ([1]; EC50 (μM), WT-Parkin, 5 μM pUb, averaged technical replicates n = 2): < 0.2 µM
Structure (SMILES): CO[C@H](C(=O)N1Cc2c(-c3ccc(C(=O)N4CCCc5ccccc54)cn3)cnn2C[C@H]1C(C)C)c1cnn(C)c1 (single isomer, unassigned) [BIO-2007967]

- activity in TR-FRET autoubiquitination assay [1]: weakly active
Structure (SMILES): C[C@@H]1Cn2ncc(-c3ccc(C(=O)N4CCCc5ccccc54)cc3)c2CN1C(=O)[C@H](C)c1ccccc1 [BIO-1967174, (R)-1-((R)-6-methyl-3-(4-(1,2,3,4-tetrahydroquinoline-1-carbonyl)phenyl)-6,7-dihydropyrazolo[1,5-a]pyrazin-5(4H)-yl)-2-phenylpropan-1-one]
- Miro1 ubiquitination by Western blot [3]: enhance the rate of monoubiquitination of Miro1 substrate to a level comparable to that of W403A-Parkin

- potency improvement (fold) over parent analog ([1]; from TR-FRET EC50): 5 fold
Structure (SMILES): CC(C)[C@@H]1Cn2ncc(-c3ccc(C(=O)N4CCCc5ccccc54)cc3)c2CN1C(=O)Cc1ccccc1 [BIO-1966561, (R)-1-(6-isopropyl-3-(4-(1,2,3,4-tetrahydroquinoline-1-carbonyl)phenyl)-6,7-dihydropyrazolo[1,5-a]pyrazin-5(4H)-yl)-2-phenylethan-1-one]

- activity in TR-FRET autoubiquitination assay [1]: inactive
Structure (SMILES): C[C@@H](C(=O)N1Cc2c(-c3ccc(C(=O)N4CCCc5ccccc54)cc3)cnn2C[C@@H]1C)c1ccccc1 [BIO-1968011, (R)-1-((S)-6-methyl-3-(4-(1,2,3,4-tetrahydroquinoline-1-carbonyl)phenyl)-6,7-dihydropyrazolo[1,5-a]pyrazin-5(4H)-yl)-2-phenylpropan-1-one]
